Results taken from ChEMBL document CHEMBL4196014, “Highly convergent synthesis and antiviral activity of (E)-but-2-enyl nucleoside phosphonoamidates” (Eur J Med Chem, 2018).
The source made the active and inactive calls. The rule behind the calls is not given here.

Columns and labels:
Human betaherpesvirus 5 [1] = test: Antiviral activity against Human cytomegalovirus Davis infected in HEL cells assessed as reduction in viral cytopathic effect; type: functional, organism-based; conditions: Human betaherpesvirus 5, Davis
In short: (§1)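 Confluent cell monolayers were infected with 100 CCID50 of virus (1 CCID50 is the dose infecting 50% of cultures) with test compound at varying concentrations (100, 20, … μM). CPE was scored once it was complete in untreated infected controls.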

Coxsackievirus B4 [2] = test: Antiviral activity against Human coxsackievirus B4 infected in human HeLa cells assessed as reduction in viral cytopathic effect; type: functional, organism-based; in short: as §1
Vaccinia virus = test: Antiviral activity against Vaccinia virus infected in HEL cells assessed as reduction in viral cytopathic effect; type: functional, organism-based; conditions: Orthopoxvirus vaccinia; in short: as §1
Influenza B virus = test: Antiviral activity against Influenza B virus infected in MDCK cells assessed as reduction in viral cytopathic effect; type: functional, organism-based
In short: (§2)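 Nearly confluent MDCK cultures were infected with 100 CCID50 of virus with compound at varying concentrations (100, 20, … μM). CPE was scored when complete in untreated infected controls.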

Human alphaherpesvirus 1 [3] = test: Antiviral activity against thymidine kinase deficient acyclovir-resistant Human simplex virus 1 KOS infected in HEL cells assessed as reduction in viral cytopathic effect; type: functional, organism-based; conditions: Human alphaherpesvirus 1, KOS; in short: as §1
Human alphaherpesvirus 3 [4] = test: Antiviral activity against Varicella zoster virus Oka infected in HEL cells assessed as reduction in viral plaque formation; type: functional, organism-based; conditions: Human alphaherpesvirus 3, strain Oka vaccine
In short: (§3)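 Confluent cultures were inoculated with 20 PFU of virus with compound at varying concentrations (100, 20, … μM). Plaques were counted once plaque formation was complete in untreated infected controls.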

Influenza A virus = test: Antiviral activity against Influenza A virus (H1N1) infected in MDCK cells assessed as reduction in viral cytopathic effect; type: functional, organism-based; in short: as §2
Influenza A virus H3N2 = test: Antiviral activity against Influenza A virus H3N2 infected in MDCK cells assessed as reduction in viral cytopathic effect; type: functional, organism-based; in short: as §2
Human alphaherpesvirus 1 [5] = test: Antiviral activity against Human simplex virus 1 KOS infected in HEL cells assessed as reduction in viral cytopathic effect; type: functional, organism-based; conditions: Human alphaherpesvirus 1, KOS; in short: as §1
[6] = Cytotoxicity against HEL cells assessed as alteration of cell morphology by microscopic method; type: cell-based; conditions: human
In short: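 MCC is the lowest compound concentration giving a microscopically visible alteration of cell morphology.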

[7] = Selectivity index, ratio of CC50 for HEL cells to EC50 for Varicella zoster virus Oka infected in HEL cells; type: toxicity, cell-based; conditions: human, read-out: Ratio CC50/EC50
In short: (§4)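 SI is CC50 divided by EC50. CC50 comes from the 3-day HEL Coulter-counter growth assay. EC50 comes from the VZV plaque-reduction assay (20 PFU inoculum).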

Human alphaherpesvirus 2 = test: Antiviral activity against Human simplex virus 2 G infected in HEL cells assessed as reduction in viral cytopathic effect; type: functional, organism-based; conditions: Human alphaherpesvirus 2, strain G; in short: as §1
HEL = test: Cytostatic activity against HEL cells after 3 days by Coulter counting method; type: cell-based; conditions: human, 72 h
In short: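 HEL cells were seeded at 5 × 10^3 cells/well and grown for 24 h, then given medium with graded compound concentrations. After 3 days at 37 °C, cells were counted with a Coulter counter.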

Human alphaherpesvirus 3 [8] = test: Antiviral activity against thymidine kinase deficient Varicella zoster virus 07/1 infected in HEL cells assessed as reduction in viral plaque formation; type: functional, organism-based; conditions: Human alphaherpesvirus 3, 07/1, HEL; in short: as §3
Human coronavirus 229E = test: Antiviral activity against Human coronavirus 229E infected in HEL cells assessed as reduction in viral cytopathic effect; type: functional, organism-based; in short: as §1
[9] = tested on: Vesicular stomatitis virus; test: Antiviral activity against Vesicular stomatitis virus infected in human HeLa cells assessed as reduction in viral cytopathic effect; type: functional, organism-based; in short: as §1
[10] = tested on: Respiratory syncytial virus; test: Antiviral activity against Respiratory syncytial virus infected in human HeLa cells assessed as reduction in viral cytopathic effect; type: functional, organism-based; in short: as §1
Coxsackievirus B4 [11] = test: Antiviral activity against Coxsackievirus B4 infected in African green monkey Vero cells assessed as reduction in viral cytopathic effect; type: functional, organism-based; in short: as §1
[12] = tested on: Mammalian orthoreovirus 1; test: Antiviral activity against Reovirus-1 infected in African green monkey Vero cells assessed as reduction in viral cytopathic effect; type: functional, organism-based; in short: as §1
Human respirovirus 3 = test: Antiviral activity against Human parainfluenza virus 3 infected in African green monkey Vero cells assessed as reduction in viral cytopathic effect; type: functional, organism-based; in short: as §1
Sindbis virus = test: Antiviral activity against Sindbis virus infected in African green monkey Vero cells assessed as reduction in viral cytopathic effect; type: functional, organism-based; in short: as §1
[13] = Selectivity index, ratio of CC50 for HEL cells to EC50 for thymidine kinase deficient Varicella zoster virus 07/1 infected in HEL cells; type: toxicity, cell-based; conditions: human, read-out: Ratio CC50/EC50; in short: as §4
Human betaherpesvirus 5 [14] = test: Antiviral activity against Human cytomegalovirus AD169 infected in HEL cells assessed as reduction in viral cytopathic effect; type: functional, organism-based; conditions: Human betaherpesvirus 5, AD169, HEL; in short: as §1
[15] = tested on: Human immunodeficiency virus 1; test: Antiviral activity against Human immunodeficiency virus 1 LAV1 infected in primary human PBM cells after 6 days by reverse transcriptase activity-based assay; type: functional, organism-based

Cc1cn(C/C=C/CP(=O)(N[C@@H](C)C(=O)OC(C)C)Oc2ccccc2)c(=O)[nH]c1=O (some centres undefined)
EC50 (Human betaherpesvirus 5 [1]): 13.5 µM | Activity (Coxsackievirus B4 [2]): inactive | EC50 (Vaccinia virus): > 100 µM | Activity (Influenza B virus): inactive | EC50 (Human alphaherpesvirus 1 [3]): > 100 µM | EC50 (Human alphaherpesvirus 3 [4]): 4.59 µM | Activity (Influenza A virus): inactive | Activity (Influenza A virus H3N2): inactive | EC50 (Human alphaherpesvirus 1 [5]): > 100 µM | MCC [6]: > 100 µM | selectivity ratio [7]: > 22 | EC50 (Human alphaherpesvirus 2): > 100 µM | CC50 (HEL): > 100 µM | EC50 (Human alphaherpesvirus 3 [8]): 1030 nM | EC50 (Human coronavirus 229E): > 100 µM | Activity [9]: inactive | Activity [10]: inactive | Activity (Coxsackievirus B4 [11]): inactive | Activity [12]: inactive | Activity (Human respirovirus 3): inactive | Activity (Sindbis virus): inactive | selectivity ratio [13]: > 97 | EC50 (Human betaherpesvirus 5 [14]): 25.9 µM | Activity [15]: inactive
